Measurements published in ChEMBL document CHEMBL3272286, “Inhibitors of Bacillus subtilis DNA polymerase III. Structure-activity relationships of 6-(phenylhydrazino)uracils” (J Med Chem, 1977).

Assays:
[1] = Inhibition of wild type Bacillus subtilis DNA polymerase-3 using DNAase 1-treated DNA as template assessed as inhibition of dGTP truncated DNA synthesis by measuring incorporation of [3H]-TMP in presence of dithiothreitol
In short: (§1)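 dGTP-omitted pol III reaction, 30 °C, 5 min, in 0.05 mL: 20% glycerol, 50 mM Tris HCl pH 7.6, 10 mM MgCl2, 30 mM NaCl, 1.2 mM DNAase I-activated calf thymus DNA, 5 mM DTT, 0.1 mg/mL BSA, 10 μM each dATP, dCTP and [3H]-TTP, 0.005-0.1 unit enzyme. Read-out is acid-insoluble radioactivity. Ki is the inhibitor concentration giving 50% inhibition.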

[2] = Inhibition of HPUra/HPiCyt-resistant Bacillus subtilis DNA polymerase-3/azp-12 mutant using DNAase 1-treated DNA as template assessed as inhibition of dGTP truncated DNA synthesis by measuring incorporation of [3H]-TMP in presence of dithiothreitol; in short: as §1
[3] = test system: Bacillus subtilis; assay: Inhibition of wild type Bacillus subtilis DNA polymerase-3 using DNAase 1-treated DNA as template assessed as inhibition of dGTP truncated DNA synthesis by measuring incorporation of [3H]-TMP at 1 mM in presence of dithiothreitol relative to control; in short: as §1
[4] = test system: Bacillus subtilis; assay: Resistance ratio of Ki for HPUra/HPiCyt-resistant Bacillus subtilis DNA polymerase-3/azp-12 mutant to Ki for wild type Bacillus subtilis DNA polymerase-3
[5] = test system: Bacillus subtilis; assay: Inhibition of wild type Bacillus subtilis DNA polymerase-3 using DNAase 1-treated DNA as template assessed as inhibition of dGTP truncated DNA synthesis by measuring incorporation of [3H]-TMP at 20 uM in presence of dithiothreitol relative to control; in short: as §1
[6] = test system: Bacillus subtilis; assay: Inhibition of HPUra/HPiCyt-resistant Bacillus subtilis DNA polymerase-3/azp-12 mutant using DNAase 1-treated DNA as template assessed as inhibition of dGTP truncated DNA synthesis by measuring incorporation of [3H]-TMP at 20 uM relative to control in presence of dithiothreitol; in short: as §1

SMILES	Ki [1]	also measured
Cc1ccccc1NNc1cc(=O)[nH]c(=O)[nH]1	234 µM	
Cc1cc(NNc2cc(=O)[nH]c(=O)[nH]2)ccc1O	51.2 µM	
CN(Nc1cc(=O)[nH]c(=O)[nH]1)c1ccccc1	480 µM	
Cc1cc(NNc2cc(=O)[nH]c(=O)[nH]2)cc(C)c1O	124 µM	
NNc1cc(=O)[nH]c(=O)[nH]1		inhibition [3]: < 10%
Nc1nc(NNc2ccc(O)cc2)cc(=O)[nH]1		Ratio Ki [4]: 30
O=c1cc(NNc2ccc(O)c(Cl)c2)[nH]c(=O)[nH]1	8.8 µM	
CCc1ccccc1NNc1cc(=O)[nH]c(=O)[nH]1	562 µM	
O=c1cc(NNc2ccccc2F)[nH]c(=O)[nH]1	7.2 µM	
Nc1cc(O)nc(O)n1		inhibition [3]: < 10%
CS(=O)(=O)c1ccc(NNc2cc(=O)[nH]c(=O)[nH]2)cc1	209 µM	
Cn1c(NNc2ccccc2)cc(=O)[nH]c1=O		inhibition [3]: < 10%
CCCCc1ccc(NNc2cc(=O)[nH]c(=O)[nH]2)cc1	2300 µM	
CC(=O)Nc1ccc(NNc2cc(=O)[nH]c(=O)[nH]2)cc1	560 µM	
O=c1cc(NNc2ccc([N+](=O)[O-])cc2)[nH]c(=O)[nH]1	26.3 µM	
O=C(O)c1ccc(NNc2cc(=O)[nH]c(=O)[nH]2)cc1	98 µM	

Continued by falling Ki [1], values first:

Ki [1]	SMILES	also measured
7.1 µM	Nc1ccc(NNc2cc(=O)[nH]c(=O)[nH]2)cc1	Ki [2]: 76.4 µM
3 µM	O=c1cc(NNc2ccc(F)cc2)[nH]c(=O)[nH]1	inhibition [5]: 82%; inhibition [6]: 93%
2.5 µM	Cc1cccc(NNc2cc(=O)[nH]c(=O)[nH]2)c1	inhibition [5]: 80%; inhibition [6]: 85%
1.6 µM	CCc1ccc(NNc2cc(=O)[nH]c(=O)[nH]2)cc1	
1.6 µM	Cn1c(=O)cc(NNc2ccccc2)[nH]c1=O	
1.4 µM	O=c1cc(NNc2ccccc2)[nH]c(=O)[nH]1	Ki [2]: 2.1 µM
1.4 µM	O=c1cc(NNc2cccc(Br)c2)[nH]c(=O)[nH]1	
1.4 µM	Cc1ccc(NNc2cc(=O)[nH]c(=O)[nH]2)cc1C	
1.1 µM	O=c1cc(NNc2cccc(Cl)c2)[nH]c(=O)[nH]1	
0.9 µM	O=c1cc(NNc2ccc(Cl)cc2)[nH]c(=O)[nH]1	inhibition [5]: 91%; inhibition [6]: 95%
0.8 µM	Cc1ccc(NNc2cc(=O)[nH]c(=O)[nH]2)cc1Cl	
0.7 µM	O=c1cc(NNc2cccc(F)c2)[nH]c(=O)[nH]1	
0.7 µM	O=c1cc(NNc2ccc(Br)cc2)[nH]c(=O)[nH]1	inhibition [5]: 82%; inhibition [6]: 95%
0.6 µM	O=c1cc(NNc2ccc(Cl)c(Cl)c2)[nH]c(=O)[nH]1	
0.5 µM	Cc1ccc(NNc2cc(=O)[nH]c(=O)[nH]2)cc1	Ki [2]: 0.4 µM
0.5 µM	Cn1c(=O)cc(NNc2ccc(O)cc2)[nH]c1=O	
0.4 µM	O=c1cc(NNc2ccc(O)cc2)[nH]c(=O)[nH]1	Ki [2]: 20 µM; Ratio Ki [4]: 50
